{"source": "ChEMBL document CHEMBL1154674", "about": "“Synthesis and evaluation of three 18F-labeled aminophenylbenzothiazoles as amyloid imaging agents” (J Med Chem, 2009)", "format_in_all_cases": "ADME, organism-based, Macaca mulatta", "key": {"[1]": {"assay": "Drug level in normal rhesus monkey parietal cortex assessed as standard uptake value at 109.4 MBq, iv after 111 mins by microPET", "details": "in vivo"}, "[2]": {"assay": "Drug level in normal rhesus monkey white matter assessed as standard uptake value at 109.4 MBq, iv after 9.5 mins by microPET", "details": "in vivo"}, "[3]": {"assay": "Drug level in normal rhesus monkey white matter assessed as standard uptake value at 109.4 MBq, iv after 75 mins by microPET", "details": "in vivo, 1.25 h"}, "[4]": {"assay": "Drug level in normal rhesus monkey frontal cortex assessed as standard uptake value at 109.4 MBq, iv after 129 mins by microPET", "details": "in vivo, 2.15 h"}, "[5]": {"assay": "Drug level in normal rhesus monkey frontal cortex assessed as standard uptake value at 109.4 MBq, iv after 0.875 mins by microPET", "details": "in vivo, 52 s"}, "[6]": {"assay": "Drug level in normal rhesus monkey thalamus assessed as standard uptake value at 109.4 MBq, iv after 0.875 mins by microPET", "details": "in vivo, 52 s"}, "[7]": {"assay": "Drug level in normal rhesus monkey cerebellum assessed as standard uptake value at 81.2 MBq, iv after 37.5 mins by microPET", "details": "in vivo, 0.625 h", "outline": "(§1)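 One normal rhesus monkey, each tracer given iv via the vena saphena (81.2, 96.3 or 109.4 MBq), with 1 day between tracer injections. Dynamic brain μPET over 180 min used frames of 5 × 60 s, 5 × 120 s, 9 × 300 s and 12 × 600 s. Images were reconstructed by filtered back projection with a RAMP filter. Regional time-activity curves were expressed as SUV.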"}, "[8]": {"assay": "Drug level in normal rhesus monkey cerebellum assessed as standard uptake value at 81.2 MBq, iv after 165 mins by microPET", "details": "in vivo, 2.75 h", "outline": "as §1"}, "[9]": {"assay": "Drug level in normal rhesus monkey parietal cortex assessed as standard uptake value at 81.2 MBq, iv after 0.5 mins by microPET", "details": "in vivo"}, "[10]": {"assay": "Drug level in normal rhesus monkey pons assessed as standard uptake value at 81.2 MBq, iv after 22.5 mins by microPET", "details": "in vivo, 0.375 h"}, "[11]": {"assay": "Drug level in normal rhesus monkey cerebellum assessed as standard uptake value at 81.2 MBq, iv after 57.5 mins by microPET", "details": "in vivo", "outline": "as §1"}, "[12]": {"assay": "Drug level in normal rhesus monkey frontal cortex assessed as standard uptake value at 81.2 MBq, iv after 2.5 mins by microPET", "details": "in vivo"}, "[13]": {"assay": "Drug level in normal rhesus monkey parietal cortex assessed as standard uptake value at 81.2 MBq, iv after 3.5 mins by microPET", "details": "in vivo"}, "[14]": {"assay": "Drug level in normal rhesus monkey frontal cortex assessed as standard uptake value at 81.2 MBq, iv after 17.5 mins by microPET", "details": "in vivo"}, "[15]": {"assay": "Drug level in normal rhesus monkey thalamus assessed as standard uptake value at 81.2 MBq, iv after 3.5 mins by microPET", "details": "in vivo"}, "[16]": {"assay": "Drug level in normal rhesus monkey frontal cortex assessed as standard uptake value at 81.2 MBq, iv after 57.5 mins by microPET", "details": "in vivo"}, "[17]": {"assay": "Drug level in normal rhesus monkey parietal cortex assessed as standard uptake value at 152.9 MBq, iv after 57.5 mins by microPET", "details": "in vivo"}, "[18]": {"assay": "Drug level in normal rhesus monkey white matter assessed as standard uptake value at 152.9 MBq, iv after 85 mins by microPET", "details": "in vivo"}, "[19]": {"assay": "Drug level in normal rhesus monkey thalamus assessed as standard uptake value at 152.9 MBq, iv after 32.5 mins by microPET", "details": "in vivo"}, "[20]": {"assay": "Drug level in normal rhesus monkey frontal cortex assessed as standard uptake value at 152.9 MBq, iv after 42.5 mins by microPET", "details": "in vivo", "outline": "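Single normal rhesus monkey; tracer given iv via the vena saphena, 1 day apart from the other tracer injections. Dynamic μPET ran 90 min (5×60 s, 5×120 s, 9×300 s, 3×600 s). Images were reconstructed by filtered back projection with a RAMP filter. Regional time-activity curves were expressed as SUV.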"}, "[21]": {"assay": "Drug level in normal rhesus monkey thalamus assessed as standard uptake value at 152.9 MBq, iv after 37.5 mins by microPET", "details": "in vivo, 0.625 h"}, "[22]": {"assay": "Drug level in normal rhesus monkey cerebellum assessed as standard uptake value at 152.9 MBq, iv after 22.5 mins by microPET", "details": "in vivo, 0.375 h", "outline": "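One normal rhesus monkey received each tracer via the vena saphena, with 1 day between injections. Dynamic μPET ran 180 min for 18F tracers (5×60 s, 5×120 s, 9×300 s, 12×600 s) and 90 min for the 11C tracer (5×60 s, 5×120 s, 9×300 s, 3×600 s). Filtered back-projection reconstruction (RAMP filter) was used. Time-activity curves were drawn to give regional SUV.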"}, "[23]": {"assay": "Drug level in normal rhesus monkey pons assessed as standard uptake value at 152.9 MBq, iv after 0.5 mins by microPET", "details": "in vivo"}, "[24]": {"assay": "Drug level in normal rhesus monkey thalamus assessed as standard uptake value at 152.9 MBq, iv after 2.5 mins by microPET", "details": "in vivo"}, "[25]": {"assay": "Drug level in normal rhesus monkey parietal cortex assessed as standard uptake value at 152.9 MBq, iv after 0.5 mins by microPET", "details": "in vivo"}, "[26]": {"assay": "Drug level in normal rhesus monkey pons assessed as standard uptake value at 96.3 MBq, iv after 42.5 mins by microPET", "details": "in vivo"}, "[27]": {"assay": "Drug level in normal rhesus monkey white matter assessed as standard uptake value at 96.3 MBq, iv after 27.5 mins by microPET", "details": "in vivo"}, "[28]": {"assay": "Drug level in normal rhesus monkey white matter assessed as standard uptake value at 96.3 MBq, iv after 8 mins by microPET", "details": "in vivo"}, "[29]": {"assay": "Drug level in normal rhesus monkey cerebellum assessed as standard uptake value at 96.3 MBq, iv after 6 mins by microPET", "details": "in vivo, 0.1 h", "outline": "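Single normal rhesus monkey; each tracer given iv via the vena saphena, with 1 day between tracer injections. Dynamic μPET ran 180 min (5×60 s, 5×120 s, 9×300 s, 12×600 s). Images were reconstructed by filtered back projection with a RAMP filter. Regional time-activity curves were expressed as SUV.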"}, "[30]": {"assay": "Drug level in normal rhesus monkey thalamus assessed as standard uptake value at 96.3 MBq, iv after 22.5 mins by microPET", "details": "in vivo, 0.375 h"}, "[31]": {"assay": "Drug level in normal rhesus monkey frontal cortex assessed as standard uptake value at 96.3 MBq, iv after 14 mins by microPET", "details": "in vivo"}, "[32]": {"assay": "Drug level in normal rhesus monkey pons assessed as standard uptake value at 96.3 MBq, iv after 47.5 mins by microPET", "details": "in vivo"}, "[33]": {"assay": "Drug level in normal rhesus monkey frontal cortex assessed as standard uptake value at 96.3 MBq, iv after 8 mins by microPET", "details": "in vivo"}, "[34]": {"assay": "Drug level in normal rhesus monkey thalamus assessed as standard uptake value at 96.3 MBq, iv after 135 mins by microPET", "details": "in vivo, 2.25 h"}, "[35]": {"assay": "Drug level in normal rhesus monkey parietal cortex assessed as standard uptake value at 96.3 MBq, iv after 0.5 mins by microPET", "details": "in vivo"}, "[36]": {"assay": "Drug level in normal rhesus monkey cerebellum assessed as standard uptake value at 96.3 MBq, iv after 52.5 mins by microPET", "details": "in vivo, 0.875 h", "outline": "as §1"}}}
{"molecule": "Nc1ccc2nc(-c3ccc([18F])cc3)sc2c1", "values": [{"measurement": "SUV", "setting": "[1]", "value": 3.59}, {"measurement": "SUV", "setting": "[2]", "value": 2.99}, {"measurement": "SUV", "setting": "[3]", "value": 3.63}, {"measurement": "SUV", "setting": "[4]", "value": 4.06}, {"measurement": "SUV", "setting": "[5]", "value": 1.73}, {"measurement": "SUV", "setting": "[6]", "value": 2.43}]}
{"molecule": "CNc1ccc2nc(-c3ccc([18F])cc3)sc2c1", "values": [{"measurement": "SUV", "setting": "[7]", "value": 2.545}, {"measurement": "SUV", "setting": "[8]", "value": 1.585}, {"measurement": "SUV", "setting": "[9]", "value": 0.924}, {"measurement": "SUV", "setting": "[10]", "value": 5.688}, {"measurement": "SUV", "setting": "[11]", "value": 2.522}, {"measurement": "SUV", "setting": "[12]", "value": 4.284}, {"measurement": "SUV", "setting": "[13]", "value": 4.897}, {"measurement": "SUV", "setting": "[14]", "value": 5.789}, {"measurement": "SUV", "setting": "[15]", "value": 3.83}, {"measurement": "SUV", "setting": "[16]", "value": 5.004}]}
{"molecule": "[11CH3]Nc1ccc(-c2nc3ccc(O)cc3s2)cc1", "note": "[PITTSBURGH COMPOUND B]", "values": [{"measurement": "SUV", "setting": "[17]", "value": 0.742}, {"measurement": "SUV", "setting": "[18]", "value": 0.878}, {"measurement": "SUV", "setting": "[19]", "value": 1.517}, {"measurement": "SUV", "setting": "[20]", "value": 0.84}, {"measurement": "SUV", "setting": "[21]", "value": 1.364}, {"measurement": "SUV", "setting": "[22]", "value": 1.502}, {"measurement": "SUV", "setting": "[23]", "value": 0.041}, {"measurement": "SUV", "setting": "[24]", "value": 1.195}, {"measurement": "SUV", "setting": "[25]", "value": 0.039}]}
{"molecule": "CN(C)c1ccc2nc(-c3ccc([18F])cc3)sc2c1", "values": [{"measurement": "SUV", "setting": "[26]", "value": 1.7}, {"measurement": "SUV", "setting": "[27]", "value": 1.39}, {"measurement": "SUV", "setting": "[28]", "value": 1.16}, {"measurement": "SUV", "setting": "[29]", "value": 1.72}, {"measurement": "SUV", "setting": "[30]", "value": 2.35}, {"measurement": "SUV", "setting": "[31]", "value": 2.19}, {"measurement": "SUV", "setting": "[32]", "value": 1.84}, {"measurement": "SUV", "setting": "[33]", "value": 1.98}, {"measurement": "SUV", "setting": "[34]", "value": 1.97}, {"measurement": "SUV", "setting": "[35]", "value": 0.65}, {"measurement": "SUV", "setting": "[36]", "value": 1.25}]}
